Experimental data as given in PMC10582678 (Clinical and Translational Science, 2023).
“Also recorded” adds a separate entry of the source.

Columns and labels:
Assay type in all cases: in vivo, human
[1] = Plasma pharmacokinetics, food effect; conditions: 600 mg; for half-life / Tmax: human, plasma, oral; for half-life: T1/2, 600 mg, mean ± SD; for Tmax: median (min, max)
Method in brief: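 This was a randomized, open-label, two-period crossover in 12 healthy subjects. Each received one oral 600 mg dose fasted then fed, or the reverse, with a 7-day washout. Drug was quantified by validated HPLC-tandem accurate mass spectrometry (calibration 5.00–5000 ng/mL). Parameters came from noncompartmental analysis.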

[2] = Plasma pharmacokinetics, multiple ascending doses; conditions: for CLss/F / AUC(0-t) / Cmax: mean ± SD; for AUC / Vd/F / concentration at 10 day / half-life / AUC(0-t) / Cmax / Tmax: human, plasma, oral; for AUC(0-t): AUC0-t; for Cmax: C max; for Tmax: T max
Method in brief: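 This was a double-blind, placebo-controlled design with three cohorts of eight (6 active, 2 placebo). Cohorts received oral 200, 400 or 600 mg q.d. for 10 consecutive days, with extra predose trough samples on days 8 and 9. Plasma drug was measured by validated HPLC-tandem accurate mass spectrometry (5.00–5000 ng/mL). Noncompartmental parameters were reported for day 1 and day 10, with Rac(AUC) = AUC0-τ day 10/AUC0-t day 1.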

[3] = Safety, adverse events, whole study
Method in brief: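 Safety was monitored by vital signs, clinical laboratory tests, physical examination, 12-lead ECG, AEs and SAEs. AEs were coded with MedDRA 23.1 and graded by CTCAE 5.0. Subjects were discharged 6 days after the last dose, with a follow-up visit 8–14 days after the last dose. The safety set comprised randomized subjects who received active drug or placebo and had post-dose safety data.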

[4] = 200 mg, MAD 200 mg q.d., Day 10
[5] = 400 mg, MAD 400 mg q.d., Day 10
[6] = 600 mg, MAD 600 mg q.d., Day 10
[7] = among 57 subjects who received SN1011

N#CN1C[C@H](n2nc(-c3ccc(Oc4ccc(Cl)cn4)cc3)c(C(N)=O)c2N)CCC12CC2 [SN1011, 5-amino-3-(4-((5-chloro-2-pyridinyl)oxy)phenyl)-1-((6R)-4-cyano-4-azaspiro[2.5]octan-6-yl)-1H-pyrazole-4-carboxamide]
AUC0-inf, Geometric Mean Ratio ([1]; fed state to fasted state): 93.76% | AUC0-t, Geometric Mean Ratio ([1]; fed state to fasted state): 92.79% | Cmax, Geometric Mean Ratio ([1]; fed state to fasted state): 97.08% | half-life ([1]; Fasted): 1460 ± 522 min | half-life ([1]; Fed): 1600 ± 798 min | Tmax ([1]; Fasted): 4 h | Tmax ([1]; Fed): 6 h | T last ([2]; MAD 200 mg q.d., Day 1, median (min, max)): 23.7 (23.7, 23.8) h | CLss/F ([2]; MAD 200 mg q.d., Day 10): 27.2 ± 13.4 (49%) L/h | T last ([2]; MAD 200 mg q.d., Day 10, median (min, max)): 120.0 (72.0, 120.0) h | T last ([2]; MAD 400 mg q.d., Day 1, median (min, max)): 23.8 (23.7, 23.9) h | CLss/F ([2]; MAD 400 mg q.d., Day 10): 27.4 ± 6.2 (23%) L/h | T last ([2]; MAD 400 mg q.d., Day 10, median (min, max)): 120.0 (120.0, 120.0) h | T last ([2]; MAD 600 mg q.d., Day 1, median (min, max)): 23.8 (23.7, 23.8) h | CLss/F ([2]; MAD 600 mg q.d., Day 10): 30.0 ± 9.8 (33%) L/h | T last ([2]; MAD 600 mg q.d., Day 10, median (min, max)): 120.0 (96.0, 120.0) h | AUC ([2]; 200 mg): 8690 ± 3420 ng·h/mL | Vd/F ([2]; 200 mg): 728 ± 161 L | concentration at 10 day ([2]; 200 mg): 257 ± 111 ng/mL | half-life ([2]; 200 mg): 1230 ± 318 min | AUC(0-t) ([2]; 200 mg, MAD 200 mg q.d., Day 1): 4280 ± 1130 ng·h/mL | AUC(0-t) [2, 4]: 17300 ng·h/mL | Cmax ([2]; 200 mg, MAD 200 mg q.d., Day 1, N = 5): 260 ± 54.8 ng/mL | Cmax [2, 4]: 516 ± 172 ng/mL | Tmax ([2]; 200 mg, MAD 200 mg q.d., Day 1, median (min, max)): 3 h | Tmax ([2]; 200 mg, MAD 200 mg q.d., Day 10, median (min, max)): 3 h | AUC ([2]; 400 mg): 15200 ng·h/mL | Vd/F ([2]; 400 mg): 736 ± 181 L | concentration at 10 day ([2]; 400 mg): 419 ± 121 ng/mL | half-life ([2]; 400 mg): 1140 ± 324 min | AUC(0-t) ([2]; 400 mg, MAD 400 mg q.d., Day 1): 9170 ± 1640 ng·h/mL | AUC(0-t) [2, 5]: 26400 ng·h/mL | Cmax ([2]; 400 mg, MAD 400 mg q.d., Day 1): 727 ± 183 ng/mL | Cmax [2, 5]: 1070 ± 234 ng/mL | Tmax ([2]; 400 mg, MAD 400 mg q.d., Day 1, median (min, max)): 4 h | Tmax ([2]; 400 mg, MAD 400 mg q.d., Day 10, median (min, max)): 3.5 h | AUC ([2]; 600 mg): 22000 ng·h/mL | Vd/F ([2]; 600 mg): 872 ± 345 L | concentration at 10 day ([2]; 600 mg): 531 ± 264 ng/mL | half-life ([2]; 600 mg): 1220 ± 246 min | AUC(0-t) ([2]; 600 mg, MAD 600 mg q.d., Day 1): 12200 ng·h/mL | AUC(0-t) [2, 6]: 40300 ng·h/mL | Cmax ([2]; 600 mg, MAD 600 mg q.d., Day 1): 910 ± 332 ng/mL | Cmax [2, 6]: 1600 ± 497 ng/mL | Tmax ([2]; 600 mg, MAD 600 mg q.d., Day 1, median (min, max)): 4 h | Tmax ([2]; 600 mg, MAD 600 mg q.d., Day 10, median (min, max)): 2.5 h | Tmax ([2]; MAD, steady-state conditions, across 200-600 mg q.d.): 2.5 to 3.5 h | steady-state in the plasma achieved on ([2]; once daily administration): 8 days | serious adverse events ([3]; all parts of the study): No serious adverse events; also recorded: no SAEs were reported | subjects who experienced AEs [3, 7]: 28 | total number of AEs [3, 7]: 55
